M5 ag: human M5 muscarinic receptor agonists, primary screen, CHO-K1 cells, Fluo-8 calcium fluorescence; 360,000 tested, 0.19% active; CHO-K1 hM5 cells; 0% DMSO wells, 100% maximal acetylcholine response; activation, % at 3 µM;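 active = activation above the run's mean over test compounds plus 3 SD, cut at about 23% in these data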;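 also: signal is peak over basal fluorescence ratio across the kinetic read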
M1 antag: human M1 muscarinic receptor antagonists, primary screen, CHO-K1 cells, Fluo-8 calcium fluorescence, 1536-well. inhibition, % at 3 µM. 360,000 tested, 1.3% active. AID 588852, 2011. CHO-K1 hM1, ACh EC80 antagonist. Muscarinic acetylcholine receptor M1 (Homo sapiens), P11229;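 active = percent inhibition above its own plate's cutoff, namely the mean of that plate's compound wells plus 3 SD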;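 also: peak over basal fluorescence ratio during 140 s after agonist addition; 0% = ACh EC80 plus DMSO and 100% = DMSO alone without agonist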
Target sequence (P11229 whole entry, looked up): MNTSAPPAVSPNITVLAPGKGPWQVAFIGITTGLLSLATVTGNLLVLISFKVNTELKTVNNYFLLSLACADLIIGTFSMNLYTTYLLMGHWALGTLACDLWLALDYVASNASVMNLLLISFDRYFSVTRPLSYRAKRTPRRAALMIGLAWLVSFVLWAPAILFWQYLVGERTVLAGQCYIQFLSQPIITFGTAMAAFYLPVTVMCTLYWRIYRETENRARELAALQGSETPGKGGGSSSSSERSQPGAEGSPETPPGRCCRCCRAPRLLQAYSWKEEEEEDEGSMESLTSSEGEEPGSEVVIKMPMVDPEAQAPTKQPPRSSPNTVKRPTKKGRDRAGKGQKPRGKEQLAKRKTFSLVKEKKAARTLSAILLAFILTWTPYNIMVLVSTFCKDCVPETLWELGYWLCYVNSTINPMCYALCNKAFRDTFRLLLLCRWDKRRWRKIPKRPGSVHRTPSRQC
CHRM5 PAM: human M5 muscarinic receptor positive allosteric modulators, primary screen, CHO-K1 cells, Fluo-8 calcium fluorescence; CHO-K1 hM5, ACh EC20 PAM; 0% = ACh EC20, 100% = ACh EC100; 360,000 tested, 0.3% active; AID 624038, 2012; activation, % at 3 µM; Muscarinic acetylcholine receptor M5 (Homo sapiens), P08912;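 active = activation above the run cutoff, the mean activation of all test compounds plus 3 SD, cut at about 18% in these data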
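Assay system: CHO-K1 hM5 cells / Incubation: Fluo-8 loading 80 min at 37 °C plus 30 min room temperature / Technique: Fluo-8 calcium dye fluorescence, kinetic read / Repeats: single replicate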
M1 ag: human M1 muscarinic receptor agonists, primary screen, Fluo-8 calcium fluorescence, CHO-K1 cells, HTS. Muscarinic acetylcholine receptor M1 (Homo sapiens), P11229. CHO-K1 hM1, agonist mode; 0% DMSO, 100% acetylcholine EC100. activation, % at 3 µM. 360,000 tested, 0.33% active;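 active = activation above the run's mean compound activation plus 3 SD, cut at about 16% in these data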;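 also: peak over basal fluorescence ratio within a 140 s kinetic read after compound addition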
M5 antag: human M5 muscarinic receptor antagonists, primary screen, CHO cells, Fluo-8 calcium fluorescence; Muscarinic acetylcholine receptor M5 (Homo sapiens), P08912; 360,000 tested, 0.59% active; inhibition, % at 3 µM; CHO-hM5 cells, ACh EC80;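 active = inhibition above a per-plate cutoff, the mean of that plate's test compounds plus 3 SD, cut at about 27% in these data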;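 also: 0% = acetylcholine EC80 with DMSO and 100% = DMSO without agonist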
M1 PAM: human M1 muscarinic receptor positive allosteric modulators, primary screen, CHO-K1 cells, Fluo-8 calcium fluorescence, 1536-well; activation, % at 3 µM; AID 588819, 2011; Muscarinic acetylcholine receptor M1 (Homo sapiens), P11229; 360,000 tested, 0.088% active; CHO-K1 hM1, ACh EC20; 0% = ACh EC20, 100% = maximal ACh; in the data active = activation above about 19%, passing the limit was not always enough
Active calls of the source: *; x = no result given. Sampled rows, rich in hits. Any-hit rate of the full collection: about 2%.

SMILES	M5 ag	M1 antag	CHRM5 PAM	M1 ag	M5 antag	M1 PAM
c1ccc(Nc2nc(-c3ccccn3)cs2)cc1	-8	-9	-15	-1	-2	3
Cc1c(C(=O)OCC(C)(C)CN(C)C)oc2ccccc12	-13	53*	0	-4	-3	-20
COc1cccc(-c2c(C(=O)N/N=C/c3ccco3)nnn2-c2nonc2N)c1	17	-4	4	35*	3	10
CCC(Oc1ccccc1)C(=O)OCC(=O)Nc1sccc1C(N)=O (stereo not given)	8	25	-30	6	13	-12
Cc1ccnc(NS(=O)(=O)c2ccc(NS(=O)(=O)c3ccccc3)cc2)n1	1	14	23*	-1	-6	-2
Cc1c(Cl)cccc1NC(=S)N1CCN(Cc2ccccc2)CC1	-3	-7	-2	19*	7	6
CCC(c1ccc(O)cc1)C(CC)c1ccc(O)cc1 (stereo not given)	-1	-2	-12	-4	7	-13
COC(=O)c1cc(Sc2c(Cl)cccc2Cl)ccn1	-1	-1	6	-9	-11	7
C[C@H]1CN([C@@H](C)CO)C(=O)CCCn2nncc2CO[C@@H]1CN(C)S(=O)(=O)c1ccccc1	2	-1	8	0	-8	-1
CN(C)CCCOC(=O)N1c2ccccc2C=Cc2ccccc21	-6	95*	-17	-10	81*	-29
CCN(CC)CC(O)CN1c2ccccc2Sc2ccccc21 (stereo not given)	-6	51*	-18	-8	39*	-26
Cc1ccc(C(=O)NCCN2C3=NC[C@H](C)N3C[C@H]2Cc2ccc(O)cc2)cc1Br	-12	17	4	-9	0	-20
CC(NC(=O)c1ccccc1)C(=O)OCn1nnc2ccccc2c1=O (stereo not given)	-4	-7	20*	-6	-8	7
CC(C)CNC(=O)C1(C)CCCN1Cc1ccc(OC(F)(F)F)cc1 (stereo not given)	0	-12	-4	-4	6	4
O=C(COC(=O)/C=C/c1ccccc1)Nc1ccc2c(c1)OCCO2	-1	-18	-3	2	7	27*
O=C(CN1CCN(c2ccccc2O)CC1)Nc1ccccc1C(=O)NCCc1ccccc1	6	29	-13	-2	18	-12
CCCNC(=O)c1cc(C2CCCN(C(=O)C3CCCCC3)C2)on1 (stereo not given)	0	-10	0	-9	3	4
CC(=O)NS(=O)(=O)c1ccc(NC(=O)c2ccccn2)cc1	-1	-2	-2	0	5	8
CCC1(c2ccc(F)cc2)NC(=O)N(CC(=O)Nc2ccc(N3CCCCC3)cc2)C1=O (stereo not given)	27*	3	6	17*	5	5
O=C(N/C(=C/c1cccc(Br)c1)C(=O)N1CCOCC1)c1ccco1	1	-19	1	0	-3	9
Cc1ccc(C)c(-n2nnc3ccccc3c2=O)c1	0	-19	0	-4	2	15
Cc1nn(-c2ccccc2)c(C)c1C(=O)OCC(=O)N(C)C1CCS(=O)(=O)C1 (stereo not given)	-5	-4	-2	-11	-2	6
CN(C)c1ccc(C=NN2C(=O)CSC2=S)c(Cl)c1	26*	6	-11	3	24	-5
COC(=O)c1cc2ccsc2n1Cc1cc(=O)n2ccccc2n1	-6	77*	-25	-12	26	-37
O=C(Nc1cccc(C(F)(F)F)c1)c1csc(COCCO)n1	1	-19	1	-2	2	9
SMILES	M5 ag	M1 antag	CHRM5 PAM	M1 ag	M5 antag	M1 PAM
COc1cc(CN2CCC(Cc3ccccc3)CC2)c([N+](=O)[O-])cc1OC	-10	-17	-2	-3	7	8
CCc1ccc(C(O)c2ncc(-c3ccccc3OC)[nH]2)cc1 (stereo not given)	4	5	-2	2	2	-11
CCN(CC)CCN(Cc1cc2cc(C)ccc2[nH]c1=O)C(=S)Nc1ccccc1	52*	2	-16	-6	46*	1
Cc1ccc(S(=O)(=O)N2[C@H](CC(=O)OCc3ccccc3)OC[C@@H]2C)cc1	0	x	-8	x	10	x
C=Cc1ccc(Cn2c(C)c(C(=O)NCc3cccc(C)c3)sc2=O)cc1	1	-5	-8	-1	3	3
COc1ccc(C(CNC(=O)c2ccc(NS(=O)(=O)c3ccc(F)c(C)c3)cc2)N2CCCC2)cc1 (stereo not given)	-13	73*	-1	-8	-4	-29
COc1cc(/C=C(/NC(=O)c2ccccc2)C(=O)N2CCOCC2)c([N+](=O)[O-])cc1OC	-2	-8	-6	-1	29*	10
O=c1ccn([C@@H]2O[C@H](CNS(=O)(=O)c3csc(-c4ccno4)c3)[C@@H](O)[C@H]2O)c(=O)[nH]1	1	-8	-5	-3	3	2
Nc1nc(N)c2ncn(C3C=CC(CO)C3)c2n1 (stereo not given)	2	-4	4	-2	-1	6
Cc1cc(NC(=O)C(C)Sc2nc(-c3cccs3)nc3ccccc23)no1 (stereo not given)	-2	-14	0	-2	4	10
CCN(CC)CCOC(=O)c1ccccc1Br	-9	10	-8	-16	10	-29
Cc1nc(NC(=O)CSc2nc3ccccc3s2)sc1C(=O)N(C)C	-2	-20	3	1	1	25*
O=C(c1ccc(-c2ccc(Cl)cc2Cl)o1)N1CCOCC1	-1	0	10	-4	-13	1

Screens from PubChem BioAssay.
